In brackets after ≈: the same amount, converted by molar mass.
What was measured:
Escherichia coli [1] = test: Activity of Escherichia coli 2138 beta-lactamase KPC-2 by spectrophotometry
Outline: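 KPC-2 was expressed in E. coli BL21(DE3) grown in LB with 50 µg/ml kanamycin and induced with 0.4 mM IPTG. It was purified by Q Sepharose, then Bioscale S cation exchange with a 0–1 M NaCl gradient in 40 mM Bis-Tris pH 5.9, then Superdex 75. Km and kcat were measured spectrophotometrically at 37°C in 50 mM phosphate buffer, pH 7.0, using previously described absorption coefficients.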

Escherichia coli [2] = test: Antimicrobial activity against Escherichia coli J53 by Etest method in presence of beta-lactamase inhibitor clavulanic acid; assay type: functional
Outline: (§1)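 MIC by Etest on E. coli J53 (Rifr) recipient and its transconjugants. Transconjugants came from liquid and solid mating at 1:1 and 4:1 recipient:donor ratios in brain heart infusion (37°C, 3 h), then filter mating for 18 h at 37°C. Selection was on LB agar with ampicillin (100 µg/ml), ticarcillin (50 µg/ml) and rifampin (1000 µg/ml).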

Escherichia coli [3] = test: Antimicrobial activity against blaKPC-2 and blaTEM-1 Escherichia coli 2138 by Etest method in presence of beta-lactamase inhibitor clavulanic acid; assay type: functional
Outline: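 MIC read by Etest on the clinical E. coli isolate recovered from a patient hospitalized in France.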

Escherichia coli [4] = test: Antimicrobial activity against Escherichia coli J53 harboring blaKPC-2 and blaTEM-1 by Etest method; assay type: functional
Outline: (§2)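 Strain is an E. coli J53 (rifampin-resistant) transconjugant from E. cloacae 7506. Donor and recipient were mixed at 1:1 and 4:1, shaken in brain heart infusion at 37°C for 3 h, then held on a filter on BHI agar for 18 h at 37°C. Transconjugants were selected on LB agar with ampicillin 100 µg/ml, ticarcillin 50 µg/ml and rifampin 1000 µg/ml. MICs were read by Etest.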

Escherichia coli [5] = test: Antimicrobial activity against Escherichia coli TOP10 by Etest method; assay type: functional
Escherichia coli [6] = test: Antimicrobial activity against Escherichia coli TOP10 harboring blaKPC-2 and blaTEM-1 gene by Etest method; assay type: functional
Outline: (§3)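 Strain is an E. coli Top10 transformant obtained by electroporation of plasmid DNA extracted from E. coli 2138. MICs were read by Etest.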

Escherichia coli [7] = test: Antimicrobial activity against Escherichia coli J53 harboring blaKPC-2 and blaTEM-1 gene by Etest method in presence of beta-lactamase inhibitor clavulanic acid; assay type: functional; outline: as §1
Escherichia coli [8] = test: Antimicrobial activity against Escherichia coli J53 by Etest method; assay type: functional
Escherichia coli [9] = test: Antimicrobial activity against blaKPC-2 and blaTEM-1 producing Escherichia coli 2138 by Etest method; assay type: functional
Escherichia coli [10] = test: Antimicrobial activity against Escherichia coli TOP10 harboring blaKPC-2 and blaTEM-1 gene by Etest method in presence of beta-lactamase inhibitor clavulanic acid; assay type: functional
Outline: (§4)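 MIC by Etest on E. coli Top10 host and its transformants. Transformants were obtained by electroporating plasmid DNA extracted from the clinical E. coli isolate.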

Enterobacter cloacae [11] = test: Antimicrobial activity against blaKPC-2, blaKLUC-2 and blaTEM-1 producing Enterobacter cloacae 7506 by Etest method; assay type: functional
Escherichia coli [12] = test: Antimicrobial activity against Escherichia coli TOP10 by Etest method in presence of beta-lactamase inhibitor clavulanic acid; assay type: functional; outline: as §4
Enterobacter cloacae [13] = test: Antimicrobial activity against blaKPC-2, blaKLUC-2 and blaTEM-1 producing Enterobacter cloacae 7506 by Etest method in presence of beta-lactamase inhibitor clavulanic acid; assay type: functional
Escherichia coli [14] = test: Antimicrobial activity against blaKPC-2 producing Escherichia coli DH5alpha by Etest method; conditions: DH5[alpha]
Escherichia coli [15] = test: Antimicrobial activity against Escherichia coli J53 harboring blaKPC-2 and blaTEM-1 gene by Etest method in presence of beta-lactamase inhibitor Tazobactam; assay type: functional; outline: as §2
Escherichia coli [16] = test: Antimicrobial activity against Escherichia coli TOP10 harboring blaKPC-2 and blaTEM-1 gene by Etest method in presence of beta-lactamase inhibitor Tazobactam; assay type: functional; outline: as §3
Escherichia coli [17] = test: Antimicrobial activity against blaKPC-2 and blaTEM-1 producing Escherichia coli 2138 by Etest method in presence of beta-lactamase inhibitor Tazobactam; assay type: functional
Enterobacter cloacae [18] = test: Antimicrobial activity against blaKPC-2, blaKLUC-2 and blaTEM-1 producing Enterobacter cloacae 7506 by Etest method in presence of beta-lactamase inhibitor Tazobactam; assay type: functional
Escherichia coli [19] = test: Antimicrobial activity against Escherichia coli J53 by Etest method in presence of beta-lactamase inhibitor Tazobactam; assay type: functional
Escherichia coli [20] = test: Antimicrobial activity against Escherichia coli TOP10 by Etest method in presence of beta-lactamase inhibitor Tazobactam; assay type: functional

Structure (SMILES)	Km (Escherichia coli [1]) [µM]	kcat (Escherichia coli [1]) [s⁻¹]	MIC (Escherichia coli [4]) [µg/mL]	MIC (Escherichia coli [5]) [µg/mL]	MIC (Escherichia coli [6]) [µg/mL]	MIC (Escherichia coli [8]) [µg/mL]	MIC (Escherichia coli [9]) [µg/mL]	MIC (Enterobacter cloacae [11]) [µg/mL]	other results
CC(=O)OCC1=C(C(=O)O)N2C(=O)[C@@H](NC(=O)Cc3cccs3)[C@H]2SC1	141	106	–	–	–	–	–	–	–
CC1(C)S[C@@H]2[C@H](NC(=O)Cc3ccccc3)C(=O)N2[C@H]1C(=O)O	44	45	–	–	–	–	–	–	–
CC1(C)S[C@@H]2[C@H](NC(=O)[C@H](N)c3ccccc3)C(=O)N2[C@H]1C(=O)O	29	20	–	–	–	–	–	–	–
CO/N=C(\C(=O)N[C@@H]1C(=O)N2C(C(=O)O)=C(COC(N)=O)CS[C@H]12)c1ccco1	160	66	–	–	–	–	–	–	–
CO/N=C(\C(=O)N[C@@H]1C(=O)N2C(C(=O)[O-])=C(C[n+]3cccc4c3CCC4)CS[C@H]12)c1csc(N)n1	251	12	–	–	–	–	–	–	–
CC1(C)S[C@@H]2[C@H](NC(=O)[C@H](N)c3ccc(O)cc3)C(=O)N2[C@H]1C(=O)O [AMOXICILLIN]	–	–	> 256	3 (≈ 8.21 µM)	> 256	3 (≈ 8.21 µM)	> 256	> 256	MIC (Escherichia coli [2]): 2 µg/mL; MIC (Escherichia coli [3]): 24 µg/mL; MIC (Escherichia coli [7]): 16 µg/mL; MIC (Escherichia coli [10]): 48 µg/mL; MIC (Escherichia coli [12]): 2 µg/mL; MIC (Enterobacter cloacae [13]): 96 µg/mL
C[C@H]1[C@H](NC(=O)/C(=N\OC(C)(C)C(=O)O)c2csc(N)n2)C(=O)N1S(=O)(=O)O [AZTREONAM]	35	3	8 (≈ 18.4 µM)	0.047 (≈ 0.108 µM)	24 (≈ 55.1 µM)	< 0.016	64 (≈ 147 µM)	–	–
CO/N=C(\C(=O)N[C@@H]1C(=O)N2C(C(=O)O)=C(COC(C)=O)CS[C@H]12)c1csc(N)n1 [CEFOTAXIME]	174	66	4 (≈ 8.78 µM)	0.047 (≈ 0.103 µM)	12 (≈ 26.3 µM)	0.032 (≈ 0.0703 µM)	16 (≈ 35.1 µM)	> 32	–
CC(C)(O/N=C(\C(=O)N[C@@H]1C(=O)N2C(C(=O)[O-])=C(C[n+]3ccccc3)CS[C@H]12)c1csc(N)n1)C(=O)O [CEFTAZIDIME]	–	–	2 (≈ 3.66 µM)	0.19 (≈ 0.348 µM)	6 (≈ 11 µM)	0.064 (≈ 0.117 µM)	8 (≈ 14.6 µM)	32 (≈ 58.5 µM)	MIC (Escherichia coli [14]): 32 µg/mL (≈ 58.5 µM)
C[C@@H](O)[C@H]1C(=O)N2C(C(=O)O)=C(SCCNC=N)C[C@H]12 [IMIPENEM ANHYDROUS]	88	20	0.5 (≈ 1.67 µM)	0.19 (≈ 0.635 µM)	1.5 (≈ 5.01 µM)	0.094 (≈ 0.314 µM)	3 (≈ 10 µM)	3 (≈ 10 µM)	–
CCN1CCN(C(=O)N[C@@H](C(=O)N[C@@H]2C(=O)N3[C@@H]2SC(C)(C)[C@@H]3C(=O)O)c2ccccc2)C(=O)C1=O [PIPERACILLIN]	51	40	> 256	0.75 (≈ 1.45 µM)	> 256	0.38 (≈ 0.734 µM)	> 256	> 256	MIC (Escherichia coli [15]): > 256 µg/mL; MIC (Escherichia coli [16]): > 256 µg/mL; MIC (Escherichia coli [17]): > 256 µg/mL; MIC (Enterobacter cloacae [18]): > 256 µg/mL; MIC (Escherichia coli [19]): 0.38 µg/mL; MIC (Escherichia coli [20]): 0.75 µg/mL
CC1(C)S[C@@H]2[C@H](NC(=O)[C@H](C(=O)O)c3ccsc3)C(=O)N2[C@H]1C(=O)O [TICARCILLIN]	–	–	> 256	1.5 (≈ 3.9 µM)	> 256	1.5 (≈ 3.9 µM)	> 256	> 256	–
